Experimental data: PMC2726660 (Archives of biochemistry and biophysics, 2009)
Read-outs that look alike come from different tables or passages of the source. Each block holds one compound with its values, some of them ahead of it.

Tests used:
[1] = system: MCF-7 human breast carcinoma cells; assay: Growth of human breast carcinoma MCF-7 cells; format: cell-based; details: for IC50: read-out: Inhibition of cell growth IC50 (μM) ± S. D., MCF-7 cells, 48 h, sulforhodamine B
Procedure, shortened: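 MCF-7 cells from the NCI drug screening group, grown in RPMI with 10% heat-treated fetal bovine serum. About 5,000 cells per well seeded, adhered overnight, then exposed to test compound for 48 h at 37 °C in humidified 5% CO2; final DMSO 0.5% (v/v). Growth read as cellular protein by sulforhodamine B staining. IC50 is 50% growth inhibition.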

[2] = system: purified bovine brain tubulin; assay: Centrifugal assay for spiral formation; format: biochemical; details: threshold EC50 < 100 μM
Procedure, shortened: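 Purified bovine brain tubulin (MAP-free) at 10 μM in 0.75 M monosodium glutamate (stock pH 6.6), 10 μM GTP, 4% (v/v) DMSO as compound solvent. Incubated 20 min at 30 °C, then centrifuged 15 min at room temperature (about 20 °C). Lowry protein measured in supernatant and in uncentrifuged mixture. EC50 is the concentration removing 50% of tubulin from the supernatant versus no-compound reactions.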

[3] = system: purified bovine brain tubulin; assay: Turbidimetric tubulin assembly assay in glutamate; format: biochemical
cultured cells = assay: Microtubule bundle formation in cultured cells; format: cell-based; details: synthetic compound
tubulin [4] = details: cited from earlier work
tubulin [5] = assay: Binding of [3H]vinblastine to tubulin; details: authors' attempt to reproduce ref 3
preformed microtubules = assay: Binding of radiolabeled paclitaxel to preformed microtubules; details: unpublished data
tubulin [6] = assay: Binding of radiolabeled colchicine to tubulin; parameters: species or system bovine
[7] = cited from earlier work
[8] = system: purified bovine brain tubulin; assay: Electron microscopy of polymer morphology; format: biochemical; details: 10 μM compound, 10 μM tubulin, 0.75 M glutamate, 30 min at 30 °C
Procedure, shortened: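 Purified bovine brain tubulin with microtubule-associated proteins removed, at 10 μM, in 0.75 M monosodium glutamate (stock pH 6.6), 10 μM GTP and 4% DMSO. Test compound at 10 μM, with a no-addition control. After 30 min at 30 °C, aliquots were put on carbon-coated Formvar copper grids and stained with 5-10 drops of 1% uranyl acetate. Excess stain was wicked off and grids examined by TEM.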

IC50 [1]: 1.8 ± 0.7 µM
Compound: (±)-rhazinilam
activity in the cell-based (MCF-7) assay, in words ([1]; threshold IC50 < 10 μM): approximately half as active as (−)-rhazinilam
activity in the tubulin-based (spiralization) assay, in words [2]: approximately half as active as (−)-rhazinilam

IC50 [1]: 0.97 ± 0.3 µM
inhibition of the binding of [3H]vinblastine to tubulin (tubulin [5]): unable to reproduce this result
inhibition of the binding of radiolabeled paclitaxel to preformed microtubules (preformed microtubules): no inhibitory effect
inhibition of the binding of radiolabeled colchicine to tubulin (tubulin [6]): no inhibitory effect
Compound: (−)-rhazinilam
disassembly of polymer at 0 °C ([3]; 20 μM compound + 0.4 mM GTP, 0.75 M glutamate (Fig. 5, curve 4)): little disassembly
disassembly of polymer at 0 °C ([3]; 20 μM compound, no GTP, 0.75 M glutamate (Fig. 5, curve 2)): disassembled slowly in the cold
concentration at end of the inhibitory effect on tubulin assembly ([3]; 0.8 M glutamate, 0.4 mM GTP, 10 μM tubulin (Fig. 2, curve 4)): 3 µM
concentration at onset of spiral induction ([3]; 0.8 M glutamate, 0.4 mM GTP, 10 μM tubulin (Fig. 2, curve 5)): 4 µM
effect on microtubules in cultured cells (cultured cells): formation of extensive bundled microtubules
inhibition of the binding of [3H]vinblastine to tubulin (tubulin [4]): inhibited the binding

IC50 [1]: 3.8 ± 1 µM
Compound: CC12CCCn3ccc(c31)-c1ccccc1NC(=O)CC2 (stereo not shown) [Compound 5]

Compound: (+)-rhazinilam
activity of the enantiomer, in words [7]: inactive

Compound: CC[C@]1(O)C[C@@H]2CN(CCc3c([nH]c4ccccc34)[C@@](C(=O)OC)(c3cc4c(cc3OC)N(C)[C@H]3[C@@](O)(C(=O)OC)[C@H](OC(C)=O)[C@]5(CC)C=CCN6CC[C@]43[C@@H]65)C2)C1 [vinblastine]
morphology of polymer formed in glutamate with 10 μM GTP [8]: typical tight spirals
